Data published in ChEMBL document CHEMBL4706728, “Discovery of a Highly Selective and Potent TRPC3 Inhibitor with High Metabolic Stability and Low Toxicity” (ACS Med Chem Lett, 2021).
Calls of active or inactive are those of the source. The calls are words filed in the database; no cut-off is given here.

Columns and labels:
[1] = molecular target: Transient receptor potential cation channel subfamily M member 8 (Homo sapiens) (UniProt Q7Z2W7); assay: Inhibition of human TRPM8 expressed in HEK293 cells assessed as inhibition of […]-induced current at 10 uM by whole cell patch-clamp method; format: cell-based
Transient receptor potential cation channel subfamily M member 8 (Homo sapiens), sequence (Q7Z2W7 whole entry, looked up, the tested form may be a part): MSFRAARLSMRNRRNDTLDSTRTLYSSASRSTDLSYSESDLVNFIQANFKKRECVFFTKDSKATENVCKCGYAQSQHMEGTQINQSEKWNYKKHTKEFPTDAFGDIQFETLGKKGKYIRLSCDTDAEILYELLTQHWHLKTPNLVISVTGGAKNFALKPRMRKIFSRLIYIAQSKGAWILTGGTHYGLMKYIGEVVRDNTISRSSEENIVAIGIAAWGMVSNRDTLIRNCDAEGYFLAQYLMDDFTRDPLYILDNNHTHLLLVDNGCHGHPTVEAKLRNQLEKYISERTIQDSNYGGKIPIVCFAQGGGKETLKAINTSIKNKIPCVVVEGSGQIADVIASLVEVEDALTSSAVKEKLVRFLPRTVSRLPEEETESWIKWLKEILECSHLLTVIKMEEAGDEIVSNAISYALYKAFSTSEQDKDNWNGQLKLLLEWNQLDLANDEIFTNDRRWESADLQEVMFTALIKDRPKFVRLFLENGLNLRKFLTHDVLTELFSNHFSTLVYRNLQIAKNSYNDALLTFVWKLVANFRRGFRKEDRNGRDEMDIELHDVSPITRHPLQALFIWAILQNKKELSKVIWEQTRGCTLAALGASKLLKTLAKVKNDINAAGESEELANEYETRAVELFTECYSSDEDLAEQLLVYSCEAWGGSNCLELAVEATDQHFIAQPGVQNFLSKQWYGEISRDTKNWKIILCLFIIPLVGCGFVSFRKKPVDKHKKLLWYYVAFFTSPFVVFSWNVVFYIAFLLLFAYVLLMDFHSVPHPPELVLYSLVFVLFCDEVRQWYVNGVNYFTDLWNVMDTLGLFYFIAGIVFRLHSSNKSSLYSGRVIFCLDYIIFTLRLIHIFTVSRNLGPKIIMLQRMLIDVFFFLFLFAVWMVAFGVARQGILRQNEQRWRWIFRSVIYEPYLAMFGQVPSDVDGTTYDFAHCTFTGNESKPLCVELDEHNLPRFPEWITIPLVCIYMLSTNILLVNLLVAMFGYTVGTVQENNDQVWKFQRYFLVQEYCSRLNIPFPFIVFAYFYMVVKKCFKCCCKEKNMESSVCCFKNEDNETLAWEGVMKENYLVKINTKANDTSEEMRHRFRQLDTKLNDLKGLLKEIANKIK
In short: (§1)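 TRP channels overexpressed in HEK293 cells (hTRPA1, rTRPV1, rTRPV4, mouse TRPC6, hTRPC7, hTRPM8). Whole-cell patch clamp with Ca2+-free solutions to avoid desensitization. Channels fully activated with high concentrations of their agonists (AITC for TRPA1, capsaicin for TRPV1, GSK1016790A for TRPV4), then 10 μM test compound perfused with agonist. Result expressed as percentage of peak current blocked; mean ± SD.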

[2] = molecular target: T1, Short transient receptor potential channel 3 (Homo sapiens) (UniProt Q13507); assay: Inhibition of human TRPC3 expressed in HEK293 cells assessed as inhibition of OAG-induced current at 0.001 to 10 uM by whole cell patch-clamp method; format: cell-based; conditions: dose 0.001-10 µM
T1 sequence (whole entry): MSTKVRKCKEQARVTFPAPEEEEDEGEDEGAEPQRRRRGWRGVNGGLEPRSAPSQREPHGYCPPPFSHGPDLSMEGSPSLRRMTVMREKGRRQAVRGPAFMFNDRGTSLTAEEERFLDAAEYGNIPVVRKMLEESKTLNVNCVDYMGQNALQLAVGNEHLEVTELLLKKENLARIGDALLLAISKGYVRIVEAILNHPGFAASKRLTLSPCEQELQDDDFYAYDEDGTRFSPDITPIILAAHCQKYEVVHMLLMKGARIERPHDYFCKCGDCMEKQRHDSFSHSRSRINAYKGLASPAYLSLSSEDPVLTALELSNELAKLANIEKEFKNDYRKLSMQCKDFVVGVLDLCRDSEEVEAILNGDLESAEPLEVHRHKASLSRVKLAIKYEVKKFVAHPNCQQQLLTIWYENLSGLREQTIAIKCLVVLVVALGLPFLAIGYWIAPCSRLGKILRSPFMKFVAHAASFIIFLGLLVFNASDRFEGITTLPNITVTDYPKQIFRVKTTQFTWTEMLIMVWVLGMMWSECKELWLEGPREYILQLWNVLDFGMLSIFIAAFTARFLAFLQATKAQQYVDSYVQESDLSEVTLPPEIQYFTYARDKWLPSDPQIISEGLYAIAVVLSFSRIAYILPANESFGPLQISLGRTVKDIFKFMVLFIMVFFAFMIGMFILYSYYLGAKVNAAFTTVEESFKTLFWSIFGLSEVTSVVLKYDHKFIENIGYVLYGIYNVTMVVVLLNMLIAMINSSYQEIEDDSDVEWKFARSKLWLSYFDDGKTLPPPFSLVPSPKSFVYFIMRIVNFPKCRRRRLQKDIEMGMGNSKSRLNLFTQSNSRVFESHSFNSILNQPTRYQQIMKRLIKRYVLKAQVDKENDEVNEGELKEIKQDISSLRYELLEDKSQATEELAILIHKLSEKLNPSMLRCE
In short: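 Whole-cell recordings of hTRPC3 expressed in HEK293 cells, channel activated by 1-oleoyl-2-acetyl-sn-glycerol (membrane-permeable diacylglycerol analogue) instead of GSK1702934A. Inhibitor at a range of concentrations co-perfused with agonist to build a dose–response profile.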

[3] = Metabolic stability in human liver microsomes assessed as half life at […] measured up to 240 mins in presence of NADPH regeneration system by LC-MS analysis; format: ADME, Microsome
[4] = Metabolic stability in mouse liver microsomes assessed as half life at […] measured up to 240 mins in presence of NADPH regeneration system by LC-MS analysis; format: ADME, Microsome
[5] = molecular target: Transient receptor potential cation channel subfamily V member 4 (Rattus norvegicus) (UniProt Q9ERZ8); assay: Inhibition of rat TRPV4 expressed in HEK293 cells assessed as inhibition of GSK101-induced current at 10 uM by whole cell patch-clamp method; format: cell-based; in short: as §1
Transient receptor potential cation channel subfamily V member 4 (Rattus norvegicus), sequence (Q9ERZ8 whole entry): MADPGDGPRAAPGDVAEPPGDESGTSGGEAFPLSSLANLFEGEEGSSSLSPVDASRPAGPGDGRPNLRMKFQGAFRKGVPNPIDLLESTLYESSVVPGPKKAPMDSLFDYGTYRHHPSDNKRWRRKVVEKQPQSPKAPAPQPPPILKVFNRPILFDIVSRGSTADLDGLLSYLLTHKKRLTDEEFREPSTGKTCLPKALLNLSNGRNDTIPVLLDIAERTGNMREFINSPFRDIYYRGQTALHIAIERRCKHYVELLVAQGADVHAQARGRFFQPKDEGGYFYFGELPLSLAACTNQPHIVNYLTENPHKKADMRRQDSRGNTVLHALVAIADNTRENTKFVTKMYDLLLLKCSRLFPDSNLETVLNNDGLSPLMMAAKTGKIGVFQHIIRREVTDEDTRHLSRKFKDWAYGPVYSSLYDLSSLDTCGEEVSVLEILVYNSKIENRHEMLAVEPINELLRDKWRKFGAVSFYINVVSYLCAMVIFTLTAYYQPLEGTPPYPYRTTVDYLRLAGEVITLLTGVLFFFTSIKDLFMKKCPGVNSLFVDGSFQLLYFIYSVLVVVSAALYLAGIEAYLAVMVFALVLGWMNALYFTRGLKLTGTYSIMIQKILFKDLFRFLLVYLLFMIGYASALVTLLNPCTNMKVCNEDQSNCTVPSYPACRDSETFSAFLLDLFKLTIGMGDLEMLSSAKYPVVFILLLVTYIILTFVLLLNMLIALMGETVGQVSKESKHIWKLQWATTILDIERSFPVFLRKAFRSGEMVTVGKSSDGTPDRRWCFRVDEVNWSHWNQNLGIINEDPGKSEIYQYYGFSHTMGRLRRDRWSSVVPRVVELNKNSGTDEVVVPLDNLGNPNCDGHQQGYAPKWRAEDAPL

[6] = molecular target: Transient receptor potential cation channel subfamily A member 1 (Homo sapiens) (UniProt O75762); assay: Inhibition of human TRPA1 expressed in HEK293 cells assessed as inhibition of AITC-induced current at 10 uM by whole cell patch-clamp method; format: cell-based; in short: as §1
Transient receptor potential cation channel subfamily A member 1 (Homo sapiens), sequence (O75762 whole entry): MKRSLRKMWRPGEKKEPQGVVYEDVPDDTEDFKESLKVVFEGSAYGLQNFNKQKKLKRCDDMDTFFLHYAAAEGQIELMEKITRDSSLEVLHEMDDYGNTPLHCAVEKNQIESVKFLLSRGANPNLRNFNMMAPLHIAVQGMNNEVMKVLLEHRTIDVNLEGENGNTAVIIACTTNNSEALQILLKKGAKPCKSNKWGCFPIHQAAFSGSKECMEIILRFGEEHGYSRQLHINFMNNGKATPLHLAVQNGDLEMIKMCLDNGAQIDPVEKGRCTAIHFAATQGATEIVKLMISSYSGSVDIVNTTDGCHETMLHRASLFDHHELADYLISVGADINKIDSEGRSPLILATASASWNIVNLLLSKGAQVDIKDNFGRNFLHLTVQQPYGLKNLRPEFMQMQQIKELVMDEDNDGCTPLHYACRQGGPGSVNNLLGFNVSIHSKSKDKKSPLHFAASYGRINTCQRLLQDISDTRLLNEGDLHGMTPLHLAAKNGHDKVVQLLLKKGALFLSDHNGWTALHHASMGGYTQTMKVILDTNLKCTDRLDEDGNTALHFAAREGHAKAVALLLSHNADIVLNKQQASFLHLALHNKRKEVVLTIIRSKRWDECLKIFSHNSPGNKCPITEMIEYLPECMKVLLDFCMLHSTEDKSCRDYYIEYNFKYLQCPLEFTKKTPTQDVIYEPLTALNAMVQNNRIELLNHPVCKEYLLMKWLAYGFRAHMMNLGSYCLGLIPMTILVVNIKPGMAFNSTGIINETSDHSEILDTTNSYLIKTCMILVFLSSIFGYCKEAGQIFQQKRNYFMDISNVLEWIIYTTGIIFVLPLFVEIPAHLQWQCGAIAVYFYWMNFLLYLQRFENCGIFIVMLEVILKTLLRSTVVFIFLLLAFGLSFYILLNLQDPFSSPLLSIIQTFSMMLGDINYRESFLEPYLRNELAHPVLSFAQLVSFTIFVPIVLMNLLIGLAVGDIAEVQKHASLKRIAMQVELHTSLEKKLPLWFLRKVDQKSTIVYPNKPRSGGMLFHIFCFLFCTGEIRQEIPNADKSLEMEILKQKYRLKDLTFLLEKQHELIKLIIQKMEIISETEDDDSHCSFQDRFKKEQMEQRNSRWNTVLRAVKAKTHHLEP

[7] = Binding affinity to human His8-MBP-TRPC3b I395V mutant expressed in baculovirus infected Sf9 cells incubated for 1 hr by LC-MS analysis
In short: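 Purified hTRPC3 protein incubated with compound for 1 h. Free compound removed by repeated size-exclusion chromatography. Methanol added to denature the protein and extract bound compound, which is detected by LC-MS against a prepared control. MS data collected from 2.5 min onward to keep buffer salts out.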

[8] = Toxicity in NSG/ICR mouse assessed as body weight loss at 200 mg/kg, ip administered once daily for 5 days; format: organism-based; conditions: in vivo, 120 h, dose 200 mg/kg/day, time 5 day
In short: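 Mice (n = 5 per group) dosed at 200 mg/kg by intraperitoneal injection once daily for 5 consecutive days. Survival monitored. Body weight expressed as mean percent change ± SD relative to weight at the start of treatment (day 0), with 15% weight loss as the reference line.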

CCNC(=O)c1cnn(-c2ccc(-n3ccc(Cl)c(Cl)c3=O)cc2)c1C(F)(F)F
inhibition [1]: inactive | inhibition [2]: Active | half-life [3]: > 4 h | half-life [4]: > 4 h | inhibition [5]: inactive | inhibition [6]: inactive | Activity [7]: Active | Activity [8]: Non-Toxic
